{"source": "ChEMBL document CHEMBL1142192", "about": "“Natural polymorphisms in the human immunodeficiency virus type 2 protease can accelerate time to development of resistance to protease inhibitors” (Antimicrob Agents Chemother, 2007)", "type_in_all_cases": "functional, organism-based", "key": {"[1]": {"test_system": "Human immunodeficiency virus 2", "experiment": "Antiviral activity against wild type HIV2 in CBMCs", "how_it_was_run": "(§1)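 Cord blood mononuclear cells were infected for 2 h with wild-type virus (HIV-1: subtype B clinical isolate 5512; HIV-2: isolates CBL-20, CBL-23, MVP-15132). Cells were plated onto fivefold drug dilutions (0.00064–10 μM) at 37°C, 5% CO₂, and refed with drug-containing medium on day 3. RT enzyme assay was run on day 7, and IC₅₀ fitted. Means of ≥2 independent experiments, each in duplicate.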"}, "[2]": {"test_system": "Human immunodeficiency virus 2", "experiment": "Antiviral activity against HIV2 isolate CBL20, CBL23, MVP15132 with 182L mutation in CBMCs", "how_it_was_run": "(§2)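 PI-selected variants were obtained by weekly culture passage with escalating drug, 0.05 μM rising to 0.25–10 μM, and phenotyped at week 38. Cord blood mononuclear cells were infected for 2 h and plated onto fivefold drug dilutions from 0.00064 to 10 μM at 37°C, 5% CO₂. Cells were refed with drug on day 3. Day-7 culture-fluid RT activity gave IC50. Means come from at least two experiments, each in duplicate. Fold change is relative to wild-type virus.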"}, "[3]": {"test_system": "Human immunodeficiency virus 2", "experiment": "Antiviral activity against HIV2 isolate CBL20, CBL23, MVP15132 with 182F mutation in CBMCs", "how_it_was_run": "as §2"}, "[4]": {"test_system": "Human immunodeficiency virus 2", "experiment": "Antiviral activity against HIV2 isolate CBL20, CBL23, MVP15132 with V62A and L99F mutation in CBMCs", "how_it_was_run": "as §2"}, "[5]": {"test_system": "Human immunodeficiency virus 2", "experiment": "Antiviral activity against HIV2 isolate CBL20, CBL23, MVP15132 with 150V mutation in CBMCs", "how_it_was_run": "as §2"}, "[6]": {"test_system": "Human immunodeficiency virus 2", "experiment": "Antiviral activity against HIV2 isolate CBL20, CBL23, MVP15132 with 154M mutation in CBMCs", "how_it_was_run": "as §2"}, "[7]": {"test_system": "Human immunodeficiency virus 2", "experiment": "Antiviral activity against HIV2 isolate CBL20, CBL23, MVP15132 with […] and L90M mutation in CBMCs", "how_it_was_run": "as §2"}, "[8]": {"test_system": "Human immunodeficiency virus 2", "experiment": "Antiviral activity against HIV2 isolate CBL20, CBL23, MVP15132 with […] and […] mutation in CBMCs", "how_it_was_run": "as §2"}, "[9]": {"test_system": "Human immunodeficiency virus 2", "experiment": "Antiviral activity against HIV2 isolate CBL20, CBL23, MVP15132 with […] and L99F mutation in CBMCs", "how_it_was_run": "as §2"}, "[10]": {"test_system": "Human immunodeficiency virus 1", "experiment": "Antiviral activity against wild type HIV1 in CBMCs", "how_it_was_run": "as §1"}, "[11]": {"test_system": "Human immunodeficiency virus 1", "experiment": "Antiviral activity against HIV1 isolate 5512 with […] and M46L mutation in CBMCs", "how_it_was_run": "as §2"}, "[12]": {"test_system": "Human immunodeficiency virus 1", "experiment": "Antiviral activity against HIV1 isolate 5512 with M36I/M and V82T mutation in CBMCs", "how_it_was_run": "as §2"}, "[13]": {"test_system": "Human immunodeficiency virus 1", "experiment": "Antiviral activity against HIV1 isolate 5512 with D30N, […] and […] mutation in CBMCs", "how_it_was_run": "as §2"}}, "data": [{"smiles": "Cc1cccc(C)c1OCC(=O)N[C@@H](Cc1ccccc1)[C@@H](O)C[C@H](Cc1ccccc1)NC(=O)[C@H](C(C)C)N1CCCNC1=O", "note": "[LOPINAVIR]", "values": [{"measurement": "IC50", "setting": "[1]", "result": 4, "unit": "nM"}, {"measurement": "IC50", "setting": "[2]", "result": 75, "unit": "nM"}, {"measurement": "IC50", "setting": "[3]", "result": 145, "unit": "nM"}, {"measurement": "IC50", "setting": "[4]", "result": 496, "unit": "nM"}, {"measurement": "IC50", "setting": "[5]", "result": 203, "unit": "nM"}, {"measurement": "IC50", "setting": "[6]", "result": 481, "unit": "nM"}, {"measurement": "IC50", "setting": "[7]", "result": 524, "unit": "nM"}, {"measurement": "IC50", "setting": "[8]", "result": 375, "unit": "nM"}, {"measurement": "IC50", "setting": "[9]", "result": 414, "unit": "nM"}, {"measurement": "IC50", "setting": "[10]", "result": 2, "unit": "nM"}, {"measurement": "IC50", "setting": "[11]", "result": 1, "unit": "nM"}, {"measurement": "IC50", "setting": "[12]", "result": 7, "unit": "nM"}]}, {"smiles": "CCC[C@@]1(CCc2ccccc2)CC(O)=C([C@H](CC)c2cccc(NS(=O)(=O)c3ccc(C(F)(F)F)cn3)c2)C(=O)O1", "note": "[TIPRANAVIR]", "values": [{"measurement": "IC50", "setting": "[1]", "result": 160, "unit": "nM"}, {"measurement": "IC50", "setting": "[2]", "result": 4440, "unit": "nM"}, {"measurement": "IC50", "setting": "[3]", "result": 306, "unit": "nM"}, {"measurement": "IC50", "setting": "[4]", "result": 524, "unit": "nM"}, {"measurement": "IC50", "setting": "[5]", "result": 316, "unit": "nM"}, {"measurement": "IC50", "setting": "[6]", "result": 1110, "unit": "nM"}, {"measurement": "IC50", "setting": "[7]", "result": 145, "unit": "nM"}, {"measurement": "IC50", "setting": "[8]", "result": 2030, "unit": "nM"}, {"measurement": "IC50", "setting": "[9]", "result": 2910, "unit": "nM"}, {"measurement": "IC50", "setting": "[10]", "result": 92, "unit": "nM"}, {"measurement": "IC50", "setting": "[11]", "result": 42, "unit": "nM"}, {"measurement": "IC50", "setting": "[13]", "result": 1, "unit": "nM"}, {"measurement": "IC50", "setting": "[12]", "result": 192, "unit": "nM"}]}, {"smiles": "CC(C)(C)NC(=O)[C@@H]1CN(Cc2cccnc2)CCN1C[C@@H](O)C[C@@H](Cc1ccccc1)C(=O)N[C@H]1c2ccccc2C[C@H]1O", "note": "[INDINAVIR]", "values": [{"measurement": "IC50", "setting": "[1]", "result": 16, "unit": "nM"}, {"measurement": "IC50", "setting": "[2]", "result": 64, "unit": "nM"}, {"measurement": "IC50", "setting": "[3]", "result": 544, "unit": "nM"}, {"measurement": "IC50", "setting": "[4]", "result": 143, "unit": "nM"}, {"measurement": "IC50", "setting": "[5]", "result": 72, "unit": "nM"}, {"measurement": "IC50", "setting": "[6]", "result": 236, "unit": "nM"}, {"measurement": "IC50", "setting": "[7]", "result": 1110, "unit": "nM"}, {"measurement": "IC50", "setting": "[8]", "result": 388, "unit": "nM"}, {"measurement": "IC50", "setting": "[9]", "result": 825, "unit": "nM"}, {"measurement": "IC50", "setting": "[10]", "result": 27, "unit": "nM"}, {"measurement": "IC50", "setting": "[11]", "result": 45, "unit": "nM"}, {"measurement": "IC50", "setting": "[13]", "result": 25, "unit": "nM"}, {"measurement": "IC50", "setting": "[12]", "result": 14, "unit": "nM"}]}, {"smiles": "Cc1c(O)cccc1C(=O)N[C@@H](CSc1ccccc1)[C@H](O)CN1C[C@H]2CCCC[C@H]2C[C@H]1C(=O)NC(C)(C)C", "note": "[NELFINAVIR]", "values": [{"measurement": "IC50", "setting": "[1]", "result": 64, "unit": "nM"}, {"measurement": "IC50", "setting": "[2]", "result": 106, "unit": "nM"}, {"measurement": "IC50", "setting": "[3]", "result": 244, "unit": "nM"}, {"measurement": "IC50", "setting": "[4]", "result": 961, "unit": "nM"}, {"measurement": "IC50", "setting": "[5]", "result": 132, "unit": "nM"}, {"measurement": "IC50", "setting": "[6]", "result": 624, "unit": "nM"}, {"measurement": "IC50", "setting": "[7]", "result": 2560, "unit": "nM"}, {"measurement": "IC50", "setting": "[8]", "result": 1750, "unit": "nM"}, {"measurement": "IC50", "setting": "[9]", "result": 2240, "unit": "nM"}, {"measurement": "IC50", "setting": "[10]", "result": 14, "unit": "nM"}, {"measurement": "IC50", "setting": "[11]", "result": 31, "unit": "nM"}, {"measurement": "IC50", "setting": "[13]", "result": 677, "unit": "nM"}, {"measurement": "IC50", "setting": "[12]", "result": 10, "unit": "nM"}]}, {"smiles": "CC(C)CN(C[C@@H](O)[C@H](Cc1ccccc1)NC(=O)O[C@H]1CCOC1)S(=O)(=O)c1ccc(N)cc1", "note": "[AMPRENAVIR]", "values": [{"measurement": "IC50", "setting": "[1]", "result": 440, "unit": "nM"}, {"measurement": "IC50", "setting": "[2]", "result": 528, "unit": "nM"}, {"measurement": "IC50", "setting": "[3]", "result": 965, "unit": "nM"}, {"measurement": "IC50", "setting": "[4]", "result": 98, "unit": "nM"}, {"measurement": "IC50", "setting": "[5]", "result": "> 10000", "unit": "nM"}, {"measurement": "IC50", "setting": "[6]", "result": "> 10000", "unit": "nM"}, {"measurement": "IC50", "setting": "[7]", "result": "> 10000", "unit": "nM"}, {"measurement": "IC50", "setting": "[8]", "result": "> 10000", "unit": "nM"}, {"measurement": "IC50", "setting": "[9]", "result": "> 10000", "unit": "nM"}, {"measurement": "IC50", "setting": "[10]", "result": 26, "unit": "nM"}, {"measurement": "IC50", "setting": "[11]", "result": 116, "unit": "nM"}, {"measurement": "IC50", "setting": "[13]", "result": 19, "unit": "nM"}, {"measurement": "IC50", "setting": "[12]", "result": 3, "unit": "nM"}]}]}
